ChEMBL document CHEMBL3616437, “Thiazole compounds with activity against Cryptococcus gattii and Cryptococcus neoformans in vitro” (Eur J Med Chem, 2015)

Legend:
Cryptococcus neoformans [1] = test: Ratio of compound MIC for Cryptococcus neoformans 5396 in presence of amphotericin B to compound MIC for Cryptococcus neoformans 5396 in absence of amphotericin B by checkerboard microtiter test; assay type: functional
Summary of the method: (§1)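 Checkerboard microdilution: eight two-fold dilutions of test compound (0.11 to 15.6 µM) crossed with amphotericin B (0.025 to 3.9 µM, in DMSO) or fluconazole (0.48 to 62.5 µM, in water). Inoculum per CLSI M27-A3 in RPMI-MOPS pH 7.0, 1-5 x10^3 cells/mL. Growth 48 to 72 h. Effective MIC is the combination concentration giving complete inhibition. FICs derived from MICs in combination versus alone.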

[2] = test system: Cryptococcus gattii species complex; test: Ratio of compound MIC for Cryptococcus gattii 1913ER in presence of fluconazole to compound MIC for Cryptococcus gattii 1913ER in absence of fluconazole by checkerboard microtiter test; assay type: functional, Cryptococcus bacillisporus; summary of the method: as §1
Cryptococcus neoformans [3] = test: Ratio of compound MIC for Cryptococcus neoformans ATCC 62066 in presence of fluconazole to compound MIC for Cryptococcus neoformans ATCC 62066 in absence of fluconazole by checkerboard microtiter test; assay type: functional; summary of the method: as §1
Cryptococcus neoformans [4] = test: Ratio of compound MIC for Cryptococcus neoformans ATCC 28957 in presence of fluconazole to compound MIC for Cryptococcus neoformans ATCC 28957 in absence of fluconazole by checkerboard microtiter test; assay type: functional; summary of the method: as §1
[5] = test system: Cryptococcus gattii species complex; test: Ratio of compound MIC for Cryptococcus gattii LMM818 in presence of fluconazole to compound MIC for Cryptococcus gattii LMM818 in absence of fluconazole by checkerboard microtiter test; assay type: functional, Cryptococcus bacillisporus; summary of the method: as §1
Cryptococcus neoformans [6] = test: Ratio of compound MIC for Cryptococcus neoformans ATCC 62066 in presence of amphotericin B to compound MIC for Cryptococcus neoformans ATCC 62066 in absence of amphotericin B by checkerboard microtiter test; assay type: functional; summary of the method: as §1
[7] = test system: Cryptococcus gattii species complex; test: Ratio of compound MIC for Cryptococcus gattii 135L/03 in presence of fluconazole to compound MIC for Cryptococcus gattii 135L/03 in absence of fluconazole by checkerboard microtiter test; assay type: functional, Cryptococcus bacillisporus; summary of the method: as §1
Cryptococcus neoformans [8] = test: Ratio of compound MIC for Cryptococcus neoformans 27JF in presence of fluconazole to compound MIC for Cryptococcus neoformans 27JF in absence of fluconazole by checkerboard microtiter test; assay type: functional; summary of the method: as §1
Cryptococcus neoformans [9] = test: Ratio of compound MIC for Cryptococcus neoformans CN31 in presence of fluconazole to compound MIC for Cryptococcus neoformans CN31 in absence of fluconazole by checkerboard microtiter test; assay type: functional; summary of the method: as §1
[10] = test system: Cryptococcus gattii species complex; test: Ratio of compound MIC for Cryptococcus gattii L28/02 in presence of fluconazole to compound MIC for Cryptococcus gattii L28/02 in absence of fluconazole by checkerboard microtiter test; assay type: functional, Cryptococcus bacillisporus; summary of the method: as §1
Cryptococcus neoformans [11] = test: Ratio of compound MIC for Cryptococcus neoformans 28JF in presence of fluconazole to compound MIC for Cryptococcus neoformans 28JF in absence of fluconazole by checkerboard microtiter test; assay type: functional; summary of the method: as §1
Cryptococcus gattii = test: Ratio of compound MIC for Cryptococcus gattii ATCC 24065 in presence of amphotericin B to compound MIC for Cryptococcus gattii ATCC 24065 in absence of amphotericin B by checkerboard microtiter test
Cryptococcus neoformans [12] = test: Ratio of compound MIC for Cryptococcus neoformans ATCC 24067 in presence of fluconazole to compound MIC for Cryptococcus neoformans ATCC 24067 in absence of fluconazole by checkerboard microtiter test; assay type: functional; summary of the method: as §1
[13] = test system: Cryptococcus bacillisporus; test: Ratio of compound MIC for Cryptococcus gattii ATCC 32608 in presence of fluconazole to compound MIC for Cryptococcus gattii ATCC 32608 in absence of fluconazole by checkerboard microtiter test; assay type: functional; summary of the method: as §1
[14] = test system: Cryptococcus gattii species complex; test: Ratio of compound MIC for Cryptococcus gattii ICB181 in presence of amphotericin B to compound MIC for Cryptococcus gattii ICB181 in absence of amphotericin B by checkerboard microtiter test; assay type: functional, Cryptococcus bacillisporus; summary of the method: as §1
[15] = test system: Cryptococcus gattii species complex; test: Ratio of compound MIC for Cryptococcus gattii L27/01 in presence of amphotericin B to compound MIC for Cryptococcus gattii L27/01 in absence of amphotericin B by checkerboard microtiter test; assay type: functional, Cryptococcus bacillisporus; summary of the method: as §1
Cryptococcus neoformans [16] = test: Ratio of compound MIC for Cryptococcus neoformans LMM820 in presence of amphotericin B to compound MIC for Cryptococcus neoformans LMM820 in absence of amphotericin B by checkerboard microtiter test; assay type: functional; summary of the method: as §1
[17] = test system: Cryptococcus gattii species complex; test: Ratio of compound MIC for Cryptococcus gattii 547/OTTI-97-PI-10 in presence of fluconazole to compound MIC for Cryptococcus gattii 547/OTTI-97-PI-10 in absence of fluconazole by checkerboard microtiter test; assay type: functional, Cryptococcus bacillisporus; summary of the method: as §1
[18] = test system: Cryptococcus gattii species complex; test: Ratio of compound MIC for Cryptococcus gattii 196L/03 in presence of amphotericin B to compound MIC for Cryptococcus gattii 196L/03 in absence of amphotericin B by checkerboard microtiter test; assay type: functional, Cryptococcus bacillisporus; summary of the method: as §1
Cryptococcus neoformans [19] = test: Ratio of compound MIC for Cryptococcus neoformans LMM820 in presence of fluconazole to compound MIC for Cryptococcus neoformans LMM820 in absence of fluconazole by checkerboard microtiter test; assay type: functional; summary of the method: as §1
[20] = test system: Cryptococcus gattii species complex; test: Ratio of compound MIC for Cryptococcus gattii 23/10993 in presence of amphotericin B to compound MIC for Cryptococcus gattii 23/10993 in absence of amphotericin B by checkerboard microtiter test; assay type: functional, Cryptococcus bacillisporus; summary of the method: as §1
[21] = test system: Cryptococcus gattii species complex; test: Ratio of compound MIC for Cryptococcus gattii 196L/03 in presence of fluconazole to compound MIC for Cryptococcus gattii 196L/03 in absence of fluconazole by checkerboard microtiter test; assay type: functional, Cryptococcus bacillisporus; summary of the method: as §1
[22] = test system: Cryptococcus gattii species complex; test: Ratio of compound MIC for Cryptococcus gattii L24/01 in presence of amphotericin B to compound MIC for Cryptococcus gattii L24/01 in absence of amphotericin B by checkerboard microtiter test; assay type: functional, Cryptococcus bacillisporus; summary of the method: as §1
[23] = test system: Cryptococcus gattii species complex; test: Ratio of compound MIC for Cryptococcus gattii L27/01 in presence of fluconazole to compound MIC for Cryptococcus gattii L27/01 in absence of fluconazole by checkerboard microtiter test; assay type: functional, Cryptococcus bacillisporus; summary of the method: as §1
Cryptococcus neoformans [24] = test: Ratio of compound MIC for Cryptococcus neoformans 96806 in presence of amphotericin B to compound MIC for Cryptococcus neoformans 96806 in absence of amphotericin B by checkerboard microtiter test; assay type: functional; summary of the method: as §1
[25] = test system: Cryptococcus gattii species complex; test: Ratio of compound MIC for Cryptococcus gattii L24/01 in presence of fluconazole to compound MIC for Cryptococcus gattii L24/01 in absence of fluconazole by checkerboard microtiter test; assay type: functional, Cryptococcus bacillisporus; summary of the method: as §1
[26] = test system: Cryptococcus gattii species complex; test: Ratio of compound MIC for Cryptococcus gattii 1913ER in presence of amphotericin B to compound MIC for Cryptococcus gattii 1913ER in absence of amphotericin B by checkerboard microtiter test; assay type: functional, Cryptococcus bacillisporus; summary of the method: as §1
[27] = test system: Cryptococcus gattii species complex; test: Ratio of compound MIC for Cryptococcus gattii 23/10993 in presence of fluconazole to compound MIC for Cryptococcus gattii 23/10993 in absence of fluconazole by checkerboard microtiter test; assay type: functional, Cryptococcus bacillisporus; summary of the method: as §1
Cryptococcus neoformans [28] = test: Ratio of compound MIC for Cryptococcus neoformans WP in presence of amphotericin B to compound MIC for Cryptococcus neoformans WP in absence of amphotericin B by checkerboard microtiter test; assay type: functional; summary of the method: as §1
Cryptococcus neoformans [29] = test: Ratio of compound MIC for Cryptococcus neoformans ATCC 28957 in presence of amphotericin B to compound MIC for Cryptococcus neoformans ATCC 28957 in absence of amphotericin B by checkerboard microtiter test; assay type: functional; summary of the method: as §1

Row | Compound | fractional inhibitory concentration index (FICI) (Cryptococcus neoformans [1]) | fractional inhibitory concentration index (FICI) [2] | fractional inhibitory concentration index (FICI) (Cryptococcus neoformans [3]) | fractional inhibitory concentration index (FICI) (Cryptococcus neoformans [4]) | fractional inhibitory concentration index (FICI) [5] | fractional inhibitory concentration index (FICI) (Cryptococcus neoformans [6]) | fractional inhibitory concentration index (FICI) [7] | fractional inhibitory concentration index (FICI) (Cryptococcus neoformans [8]) | fractional inhibitory concentration index (FICI) (Cryptococcus neoformans [9]) | fractional inhibitory concentration index (FICI) [10] | fractional inhibitory concentration index (FICI) (Cryptococcus neoformans [11]) | fractional inhibitory concentration index (FICI) (Cryptococcus gattii) | fractional inhibitory concentration index (FICI) (Cryptococcus neoformans [12]) | fractional inhibitory concentration index (FICI) [13] | fractional inhibitory concentration index (FICI) [14] | fractional inhibitory concentration index (FICI) [15] | fractional inhibitory concentration index (FICI) (Cryptococcus neoformans [16]) | fractional inhibitory concentration index (FICI) [17] | fractional inhibitory concentration index (FICI) [18] | fractional inhibitory concentration index (FICI) (Cryptococcus neoformans [19]) | further results
1 | C(=N\Nc1nc(-c2ccccc2)cs1)/C1CCCCC1 | 1.15 | 2.09 | 2.04 | 4.47 | 2.47 | 2.47 | 2.47 | 6.8 | 3.97 | 2.47 | 1.99 | 1.72 | 3.59 | 1.72 | 4.98 | 1.34 | 4.3 | 4.47 | 3.97 | 4.24 | fractional inhibitory concentration index (FICI) [20]: 2.67; fractional inhibitory concentration index (FICI) [21]: 2.47; fractional inhibitory concentration index (FICI) [22]: 4.87; fractional inhibitory concentration index (FICI) [23]: 4.23; fractional inhibitory concentration index (FICI) (Cryptococcus neoformans [24]): 2.67; fractional inhibitory concentration index (FICI) [25]: 2.47; fractional inhibitory concentration index (FICI) [26]: 1.47; fractional inhibitory concentration index (FICI) [27]: 1.47; fractional inhibitory concentration index (FICI) (Cryptococcus neoformans [28]): 2.41; fractional inhibitory concentration index (FICI) (Cryptococcus neoformans [29]): 1.09
2 | c1ccc(-c2csc(NN=C3CCCC3)n2)cc1 | 4.86 | 2.45 | 2.46 | 3.36 | 1.59 | 3.06 | 2.45 | 3.33 | 2.71 | 4.22 | 3.77 | 1.2 | 4.46 | 3.45 | 1.28 | 2.48 | 2.66 | 5.96 | 1.46 | 4.46 | fractional inhibitory concentration index (FICI) [20]: 2.18; fractional inhibitory concentration index (FICI) [21]: 1.84; fractional inhibitory concentration index (FICI) [22]: 2.16; fractional inhibitory concentration index (FICI) [23]: 1.45; fractional inhibitory concentration index (FICI) (Cryptococcus neoformans [24]): 2.46; fractional inhibitory concentration index (FICI) [25]: 6.46; fractional inhibitory concentration index (FICI) [26]: 1.04; fractional inhibitory concentration index (FICI) [27]: 4.23; fractional inhibitory concentration index (FICI) (Cryptococcus neoformans [28]): 1.46; fractional inhibitory concentration index (FICI) (Cryptococcus neoformans [29]): 2.22
